Test results reported in PubChem BioAssay.
The source made the active and inactive calls. Cut-off read from the data, not from the text of the source, unless noted: active = inhibition above about 30%; inactive = the rest.

Legend:
[1] = reducers of endogenous Her2 protein level, primary screen, SKBR3 breast tumor cells, AlphaScreen, ATP viability (AID 461;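 active = Her2 level under about 52% in both replicate screens, with viability over 70% of control, limit read from the data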;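 for Her2 level: lower value means less Her2 protein in the cells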;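 for viability: percent of carrier control wells set as 100% viability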); settings: 18-24 h, measured here: SKBR3 viability, ATP luminescence, at 10 µM
[2] = molecular target: Receptor tyrosine-protein kinase erbB-2 (Homo sapiens) (UniProt P04626); assay: as above; settings: 18-24 h, at 10 µM, stronger effect = lower value
[3] = SK-BR-3 cell growth inhibitors, pilot screen, 24 h, human (AID 572;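 active = viability at or below 10% of carrier control in both of two separate runs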;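 note: compound exposure lasted between 18 and 24 h rather than exactly 24 h; 100% = carrier-treated control wells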); settings: SK-BR-3 viability, CellTiter-Glo luminescence, at 10 µM, stronger effect = lower value
[4] = HUVEC growth inhibition – cell-based, human, primary screen (AID 575;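 active = viability at or below 30% in both replicate assays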;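 note: 100% = median of untreated cell wells with 0.1% DMSO on each plate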); settings: HUVEC proliferation, CellTiter-Glo luminescence, 72 h; at 10 µM; stronger effect = lower value
In short: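 Test system: primary human umbilical vein endothelial cells; medium: endothelial basal medium with 2% FBS plus growth supplements; dosing: 10 µM compound only; times: 72 h treatment at 37 °C; signal: CTG luminescence; read-out: % viability relative to median vehicle-well signal on each plate; control set: vehicle and MePR control wells; plate: 384-well, collagen-coated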

[5] = growth inhibitors of H69AR lung tumor, primary screen, human, duplicate replicates (AID 580;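 active = viability at or under a set limit in both replicates, limit being median viability minus 3 SD, cut at about 48% in these data, passing the limit was not always enough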;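 note: 100% = mean luminescence of untreated wells and 0% = no signal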); settings: H69AR lung tumor cells viability, ATP luminescence, 72 h; at 10 µM; stronger effect = lower value
[6] = reversal of MRP1-mediated doxorubicin resistance, pilot screen, H69AR cells, doxorubicin co-treatment (AID 601;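 active = viability loss from added drug above about 55%, and viability with drug at most 40%, in both replicates, limit read from the data, passing the limit was not always enough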); settings: CellTiter-Glo, 72 h, at 10 µM; for differential viability (reversal): stronger effect = higher value
[7] = 384-well plate pilot, post-Golgi transport modulator project, inhibition of yeast transport mutant growth (AID 636; in the data active = inhibition above about 31%); settings: absorbance 615 nm, about 18 h, stronger effect = higher value
[8] = growth suppression of yeast trafficking mutant, preliminary HTS, modulators of trafficking downstream of Golgi apparatus project, 1536-format plate, OD 615 nm (AID 637); settings: yeast transport mutant growth, absorbance 615 nm, 18 h; stronger effect = higher value
[9] = H69AR cells + 2 uM doxorubicin, measured here: viability with 2 uM doxorubicin, stronger effect = lower value
[10] = H69AR cells, compound alone cytotoxicity

Receptor tyrosine-protein kinase erbB-2 (Homo sapiens), sequence (P04626 whole entry, looked up): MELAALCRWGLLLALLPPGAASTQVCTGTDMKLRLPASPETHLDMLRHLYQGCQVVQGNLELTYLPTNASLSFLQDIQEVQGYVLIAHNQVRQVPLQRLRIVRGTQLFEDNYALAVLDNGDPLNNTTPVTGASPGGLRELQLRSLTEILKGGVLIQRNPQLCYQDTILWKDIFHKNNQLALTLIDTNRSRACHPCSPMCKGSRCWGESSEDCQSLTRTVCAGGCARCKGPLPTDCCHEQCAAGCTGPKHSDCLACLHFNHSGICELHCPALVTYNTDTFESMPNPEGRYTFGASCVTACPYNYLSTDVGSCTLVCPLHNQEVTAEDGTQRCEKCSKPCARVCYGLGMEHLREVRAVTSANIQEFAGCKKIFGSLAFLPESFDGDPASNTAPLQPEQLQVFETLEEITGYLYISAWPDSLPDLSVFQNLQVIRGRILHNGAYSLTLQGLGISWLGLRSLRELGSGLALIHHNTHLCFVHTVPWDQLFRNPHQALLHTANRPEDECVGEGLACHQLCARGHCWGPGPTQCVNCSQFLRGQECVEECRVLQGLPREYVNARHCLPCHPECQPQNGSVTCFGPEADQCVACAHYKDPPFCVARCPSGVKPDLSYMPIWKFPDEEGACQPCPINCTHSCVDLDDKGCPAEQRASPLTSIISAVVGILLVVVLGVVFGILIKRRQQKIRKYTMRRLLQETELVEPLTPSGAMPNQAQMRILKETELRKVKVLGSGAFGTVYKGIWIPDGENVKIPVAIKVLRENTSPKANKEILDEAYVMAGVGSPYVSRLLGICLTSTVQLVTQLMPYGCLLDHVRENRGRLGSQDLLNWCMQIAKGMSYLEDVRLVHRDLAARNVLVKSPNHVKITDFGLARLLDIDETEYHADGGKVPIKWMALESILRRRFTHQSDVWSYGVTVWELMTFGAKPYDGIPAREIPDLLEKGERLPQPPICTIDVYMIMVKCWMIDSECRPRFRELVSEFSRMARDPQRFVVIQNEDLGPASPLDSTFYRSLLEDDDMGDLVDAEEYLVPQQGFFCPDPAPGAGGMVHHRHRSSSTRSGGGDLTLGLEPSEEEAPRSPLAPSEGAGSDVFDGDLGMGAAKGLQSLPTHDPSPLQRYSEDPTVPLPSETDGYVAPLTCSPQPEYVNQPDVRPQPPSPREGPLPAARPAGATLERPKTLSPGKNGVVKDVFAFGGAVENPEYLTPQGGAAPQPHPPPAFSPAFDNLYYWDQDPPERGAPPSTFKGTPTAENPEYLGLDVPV

SMILES | viability [1] [%] | Her2 level [2] | viability [3] | viability [4] | viability [5] | differential viability (reversal) ([6]; H69AR cells + 2 uM doxorubicin) | viability [6, 9] [%] | viability [6, 10] [%] | inhibition [7] | inhibition [8]
Cc1cc(C)n(-c2nnc(C)n2/N=C/c2ccco2)n1 | 108 | 91% (inactive) | 108% (inactive) | 93.1% (inactive) | 96.1% (inactive) | 5.14% (inactive) | 91 | 96.1 | -6.27% (inactive) | -2.3% (inactive)
Cc1cc(Cl)ccc1OCCCC(=O)NO | 80.5 | 76% (inactive) | 80.5% (inactive) | 71.3% (inactive) | 2.07% (active) | -20.7% (inactive) | 22.7 | 2.07 | 2.18% (inactive) | 3.83% (inactive)
CCOC(=O)N1CCN(S(=O)(=O)c2cc(Cl)ccc2Cl)CC1 | 106 | 94.5% (inactive) | 106% (inactive) | 90.7% (inactive) | 85% (inactive) | 2.05% (inactive) | 83 | 85 | -3.38% (inactive) | -0.32% (inactive)
Cc1onc(-c2ccccc2Cl)c1C(=O)Nc1cccnc1 | 102 | 72% (inactive) | 102% (inactive) | 103% (inactive) | 95.6% (inactive) | 1.41% (inactive) | 94.2 | 95.6 | -7.57% (inactive) | -1.31% (inactive)
Cc1ccccc1-c1nc(CN2CCC(C(=O)NCc3cccnc3)CC2)c(C)o1 | 88.5 | 82.5% (inactive) | 88.5% (inactive) | 85.7% (inactive) | 87.1% (inactive) | 0.825% (inactive) | 86.3 | 87.1 | -1.71% (inactive) | 0% (inactive)
CC1(C)NC(=O)N(CC(O)CN(Cc2ccccc2)Cc2ccccc2)C1=O (stereo not given) | 78 | 78.5% (inactive) | 78% (inactive) | 108% (inactive) | 92.6% (inactive) | 13.7% (inactive) | 78.9 | 92.6 | -4.59% (inactive) | -10.2% (inactive)
COC(=O)CSc1cc(C)nc(NC(C)=O)n1 | 93.5 | 83.5% (inactive) | 93.5% (inactive) | 102% (inactive) | 101% (inactive) | 6.47% (inactive) | 94.2 | 101 | -3.92% (inactive) | -0.95% (inactive)
O=C(CSc1ncccn1)c1ccccc1Br | 120 | 93.5% (inactive) | 120% (inactive) | 116% (inactive) | 90.7% (inactive) | -4.21% (inactive) | 94.9 | 90.7 | -6.32% (inactive) | -1.64% (inactive)
CC(C)CNS(=O)(=O)c1ccc(OCC(=O)Nc2ccc3c(c2)OCO3)c(Cl)c1 | 89.5 | 66% (inactive) | 89.5% (inactive) | 58.6% (inactive) | 66.7% (inactive) | -2.31% (inactive) | 69 | 66.7 | -5.39% (inactive) | -0.67% (inactive)
Cc1cccc2cc(CN(CCN3CCCC3)C(=O)NC3CCCCC3)c(=O)[nH]c12 | 83 | 78.5% (inactive) | 83% (inactive) | 76.5% (inactive) | 91% (inactive) | -1.06% (inactive) | 92 | 91 | -6.08% (inactive) | -0.16% (inactive)
COc1cccc(S(=O)(=O)Nc2cccnc2)c1 | 98 | 107% (inactive) | 98% (inactive) | 88.2% (inactive) | 103% (inactive) | 12.3% (inactive) | 90.3 | 103 | -0.4% (inactive) | -3.71% (inactive)
Cc1cccc(Cn2c(=O)n(Cc3ccco3)c(=O)c3ccccc32)c1 | 87 | 97.5% (inactive) | 87% (inactive) | 100% (inactive) | 92.5% (inactive) | -9.65% (inactive) | 102 | 92.5 | -2.11% (inactive) | 1.15% (inactive)
O=C(C1CCN(S(=O)(=O)c2cccnc2)CC1)N1CCN(c2ccc(Cl)cc2)CC1 | 84 | 81% (inactive) | 84% (inactive) | 70.2% (inactive) | 89.7% (inactive) | 18.8% (inactive) | 70.9 | 89.7 | -2.11% (inactive) | -4.44% (inactive)
COc1ccccc1CNS(=O)(=O)c1ccc(NC(C)=O)cc1 | 94.5 | 84% (inactive) | 94.5% (inactive) | 106% (inactive) | 92.9% (inactive) | -7.69% (inactive) | 101 | 92.9 | -5.73% (inactive) | 2.22% (inactive)
Cc1cc(=O)n(CC(C)C)c(O)c1C#N | 106 | 98% (inactive) | 106% (inactive) | 99.4% (inactive) | 104% (inactive) | 0.33% (inactive) | 104 | 104 | 0.53% (inactive) | 5.08% (inactive)
CCOC(=O)c1nnn(-c2nonc2N)c1CN1CCc2ccccc2C1 | 102 | 93% (inactive) | 102% (inactive) | 96.4% (inactive) | 91.7% (inactive) | -0.015% (inactive) | 91.7 | 91.7 | -0.13% (inactive) | -3.02% (inactive)
CCSc1cc(C2C(C(=O)OC)=C(C)NC3=C2C(=O)CCC3)c(C)o1 (stereo not given) | 79 | 90% (inactive) | 79% (inactive) | 109% (inactive) | 84.5% (inactive) | 5.68% (inactive) | 78.8 | 84.5 | -6.8% (inactive) | 3.93% (inactive)
CCOC(=O)C1CCN(C(=O)c2ccc(Cl)c(Cl)c2)CC1 | 75.5 | 105% (inactive) | 75.5% (inactive) | 94.3% (inactive) | 102% (inactive) | 5.88% (inactive) | 96.3 | 102 | 3.65% (inactive) | -2.3% (inactive)
CC1(C)Cc2noc(N)c2C(C)(C)N1OC(=O)c1ccccc1 | 107 | 132% (inactive) | 107% (inactive) | 104% (inactive) | 107% (inactive) | 21.2% (inactive) | 86.2 | 107 | 0% (inactive) | -5.4% (inactive)
Cc1c(C(=O)O)sc2nc3n(c(=O)c12)CCC(C)CC3 (stereo not given) | 93 | 87% (inactive) | 93% (inactive) | 82.2% (inactive) | 88.2% (inactive) | 5.25% (inactive) | 83 | 88.2 | -0.53% (inactive) | 8.69% (inactive)
Cc1ccc(SCc2[nH]nc3c2C(c2ccc(C)o2)C(C#N)=C(N)O3)cc1 (stereo not given) | 91 | 88% (inactive) | 91% (inactive) | 74.3% (inactive) | 76.8% (inactive) | -5.55% (inactive) | 82.4 | 76.8 | -7.03% (inactive) | 2.06% (inactive)
CCOC(=O)CSc1nnc([C@H](CC(C)C)NC(=O)OC(C)(C)C)o1 | 109 | 106% (inactive) | 109% (inactive) | 94% (inactive) | 94.6% (inactive) | -0.88% (inactive) | 95.5 | 94.6 | -3.6% (inactive) | -3.71% (inactive)
c1ccc(-c2nn3c(Cn4nnc5ccccc54)nnc3s2)nc1 | 102 | 114% (inactive) | 102% (inactive) | 75.6% (inactive) | 101% (inactive) | 9.54% (inactive) | 91.5 | 101 | -2.89% (inactive) | -2.67% (inactive)
Cc1ccc(Cn2c(SCCN3CCCCC3)nc3c2c(=O)[nH]c(=O)n3C)cc1 | 94.5 | 104% (inactive) | 94.5% (inactive) | 84.1% (inactive) | 81.7% (inactive) | -3.14% (inactive) | 84.8 | 81.7 | -7.6% (inactive) | -6.83% (inactive)
COCCCn1c(SCC(=O)Nc2cccc(C)n2)nnc1-c1ccco1 | 95 | 82.5% (inactive) | 95% (inactive) | 106% (inactive) | 98.5% (inactive) | 12.9% (inactive) | 85.6 | 98.5 | -3.6% (inactive) | -2.95% (inactive)
COc1cc(C2C(C(=O)c3ccc(C)o3)=C(O)C(=O)N2c2cc(C)on2)cc(Br)c1O (stereo not given) | 102 | 93% (inactive) | 102% (inactive) | 99.8% (inactive) | 95.7% (inactive) | 8.72% (inactive) | 86.9 | 95.7 | -1.97% (inactive) | -3.49% (inactive)
CC(C)N1C(=O)C2C(C(=O)NC3CCCCC3)C3C=CC2(O3)C1C(=O)NC1CCCC1 (stereo not given) | 94.5 | 87% (inactive) | 94.5% (inactive) | 107% (inactive) | 109% (inactive) | 15.9% (inactive) | 93.5 | 109 | -4.67% (inactive) | -1.11% (inactive)
Cc1csc2nc(CSc3ccc(Cl)cc3)cn12 | 97.5 | 78% (inactive) | 97.5% (inactive) | 80.9% (inactive) | 88.2% (inactive) | 15.9% (inactive) | 72.3 | 88.2 | -5.87% (inactive) | 3.77% (inactive)
FC(F)Sc1nnc(-c2cccs2)n1-c1ccccc1 | 101 | 92% (inactive) | 101% (inactive) | 93.6% (inactive) | 98% (inactive) | 10.1% (inactive) | 87.9 | 98 | -7.33% (inactive) | 2.74% (inactive)
